This is an account of results in EPA's CvTdb concentration-time database.

Series [1] concerns Rat. Description: concentration in plasma after dosing. Conditions: dosed: Wyeth-14643, 2.0 mg/kg, oral, Male, Sprague-Dawley.
For series [2], the system named is Rat. Nature of the series: concentration in plasma after dosing. To be noted: dosed: Wyeth-14643, 2.0 mg/kg, oral, Male, Sprague-Dawley. The source holds these as a separate data set.
Series [3] has as its system Rat. Description: concentration in plasma after dosing. To be noted: 5 min; dosed: Wyeth-14643; 2.0 mg/kg; iv; Male; Sprague-Dawley.
Series [4] has as its system Rat. Nature of the series: concentration in liver after dosing. Conditions: 40 min; dosed: Bis 2-Chloroethoxy Methane; 20 mg/kg; iv; Male; F344.
For series [5], the system named is Rat. Nature of the series: concentration in thymus after dosing. Conditions: 40 min; dosed: Bis 2-Chloroethoxy Methane; 20 mg/kg; iv; Female; F344.
Series [6] has as its system Rat. Description: concentration in heart after dosing. To be noted: 40 min; dosed: Bis 2-Chloroethoxy Methane; 20 mg/kg; iv; Male; F344.
The subject of series [7] is Rat. Nature of the series: concentration in heart after dosing. Conditions: 2 h; dosed: Bis 2-Chloroethoxy Methane; 20 mg/kg; iv; Female; F344.
Series [8] relates to Rat. Description: concentration in heart after dosing. To be noted: 2 h; dosed: Bis 2-Chloroethoxy Methane; 20 mg/kg; iv; Male; F344.
For series [9], the system named is Rat. Description: concentration in heart after dosing. To be noted: 40 min; dosed: Bis 2-Chloroethoxy Methane; 20 mg/kg; iv; Female; F344.
Series [10] has as its system Rat. Nature of the series: concentration in thymus after dosing. Conditions: 2 h; dosed: Bis 2-Chloroethoxy Methane; 20 mg/kg; iv; Male; F344.
Series [11] deals with Rat. Nature of the series: concentration in plasma after dosing. To be noted: 1 h; dosed: Bis 2-Chloroethoxy Methane; 40 mg/kg; iv; Male; Harlan Sprague Dawley.
Series [12] concerns Rat. Nature of the series: concentration in thymus after dosing. Conditions: 7 h; dosed: Bis 2-Chloroethoxy Methane; 20 mg/kg; iv; Female; F344.
The subject of series [13] is Rat. Description: concentration in liver after dosing. To be noted: 12 h; dosed: Fluorotelomer alcohol 8+2; 24 mg/kg; oral; Male; Harlan Sprague Dawley.
For series [14], the system named is Rat. Description: concentration in brain after dosing. To be noted: 12 h; dosed: Fluorotelomer alcohol 8+2; 80 mg/kg; oral; Female; Harlan Sprague Dawley.
Series [15] deals with Rat. Nature of the series: concentration in kidney after dosing. To be noted: 1 h; dosed: Fluorotelomer alcohol 8+2; 24 mg/kg; oral; Male; Harlan Sprague Dawley.
Series [16] concerns Rat. Nature of the series: concentration in kidney after dosing. Conditions: 0.5 h; dosed: Fluorotelomer alcohol 8+2; 24 mg/kg; oral; Male; Harlan Sprague Dawley.
For series [17], the system named is Rat. Description: concentration in plasma after dosing. To be noted: 10 min; dosed: Di-n-butyl phthalate; 50 mg/kg; oral; Male; Sprague-Dawley.
The subject of series [18] is Rat. Description: concentration in plasma after dosing. To be noted: 10 h; dosed: Di-n-butyl phthalate; 100 mg/kg; oral; Male; Sprague-Dawley.
The subject of series [19] is Rat. Nature of the series: concentration in plasma after dosing. Conditions: 20 h; dosed: Di-n-butyl phthalate; 200 mg/kg; oral; Male; Sprague-Dawley.
The subject of series [20] is Rat. Nature of the series: concentration in plasma after dosing. Conditions: 4 h; dosed: Di-n-butyl phthalate; 20 mg/kg; iv; Male; Sprague-Dawley.
The subject of series [21] is Rat. Description: concentration in kidney after dosing. Conditions: 864 h; dosed: Perfluorodecanoic acid; 10 mg/kg; oral; Female; Harlan Sprague Dawley.
For series [22], the system named is Rat. Nature of the series: concentration in liver after dosing. To be noted: 3360 h; dosed: Perfluorodecanoic acid; 10 mg/kg; oral; Male; Harlan Sprague Dawley.
Series [23] has as its system Rat. Nature of the series: concentration in liver after dosing. Conditions: 864 h; dosed: Perfluorodecanoic acid; 10 mg/kg; oral; Male; Harlan Sprague Dawley.
Series [24] has as its system Rat. Description: concentration in brain after dosing. To be noted: 1848 h; dosed: Perfluorodecanoic acid; 10 mg/kg; oral; Female; Harlan Sprague Dawley.
Series [25] relates to Rat. Nature of the series: concentration in liver after dosing. Conditions: 24 h; dosed: Perfluorodecanoic acid; 10 mg/kg; oral; Female; Harlan Sprague Dawley.
Series [26] concerns Rat. Description: concentration in plasma after dosing. Conditions: 9 h; dosed: Primidone; 130 mg/kg; oral; Male; F344.
Series [27] relates to Rat. Nature of the series: concentration in plasma after dosing. Conditions: 12 h; dosed: Primidone; 30 mg/kg; oral; Male; F344.
Series [28] has as its system Rat. Description: concentration in plasma after dosing. To be noted: 22 h; dosed: Primidone; 30 mg/kg; oral; Female; F344.
Series [29] deals with Rat. Nature of the series: concentration in liver after dosing. To be noted: 8 h; dosed: Thiodiglycolic Acid; 20 mg/kg; iv; Female; Harlan Sprague Dawley.
The test system of series [30] is Rat. Description: concentration in heart after dosing. To be noted: 40 min; dosed: Thiodiglycolic Acid; 20 mg/kg; iv; Female; Harlan Sprague Dawley.
In series [31] the test system is Rat. Nature of the series: concentration in thymus after dosing. To be noted: 1 h; dosed: Thiodiglycolic Acid; 20 mg/kg; iv; Male; Harlan Sprague Dawley.
Series [32] relates to Rat. Description: concentration in thymus after dosing. Conditions: 6.667 h; dosed: Thiodiglycolic Acid; 20 mg/kg; iv; Female; Harlan Sprague Dawley.
The subject of series [33] is Rat. Description: concentration in thymus after dosing. Conditions: 40 min; dosed: Thiodiglycolic Acid; 20 mg/kg; iv; Female; Harlan Sprague Dawley.
Series [34] deals with human. Nature of the series: concentration in plasma after dosing; negative times count back from the end of exposure. Conditions: dosed: trichloroethylene, 100 ppm, inhalation, duration: 4 hr, person. In a few lines:
(§1)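 Sampling and analytical methods are those of each source and frequently went unreported. The concentration-versus-time and amount-versus-time points were compiled from published in vivo toxicokinetic studies and two structured collections. Most were digitised from plot screenshots with WebPlotDigitizer, with others copied from tables, in the reported units.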

For series [35], the system named is Rat. Description: concentration in plasma after dosing. To be noted: 0.25 h; dosed: dichloroacetic acid; 10 mg/kg; oral; Male; Harlan Sprague Dawley.
For the next series, the system named is dog. Conditions: dosed: tetrachloroethylene, 72 ppm, inhalation, duration: 4 hr, male, beagle. In a few lines: as §1
For series [36], the system named is human. To be noted: dosed: tetrachloroethylene, 144 ppm, inhalation, duration: 4 hr, male. In a few lines: as §1

Take `Cc1cccc(Nc2cc(Cl)nc(SCC(=O)O)n2)c1C`: the concentration in plasma with Rat [1] (0.5 h) stood at 1670 ng/mL; in the series on Rat [1] (5 h), 507 ng/mL; in the series with Rat [2] (0.25 h), 912 ng/mL; in the series with Rat [2] (4 h) it was 257 ng/mL; in the series with Rat [3], 7290 ng/mL.
With `ClCCOCOCCCl` [Bis 2-Chloroethoxy Methane], the concentration in liver in the series with Rat [4] was 4070 ng/g. Further, the concentration in thymus is 4150 ng/g with Rat [5], 478 ng/g in the series with Rat [10] and 17.7 ng/g with Rat [12]. For the same compound, the concentration in heart in the series with Rat [6] was 6920 ng/g; with Rat [7], 247 ng/g; in the series with Rat [8] it was 119 ng/g; in the series on Rat [9], 5350 ng/g. For the same compound, the concentration in plasma in the series on Rat [11] is 3100 ng/mL.
In the series with Rat [13], `OCCC(F)(F)C(F)(F)C(F)(F)C(F)(F)C(F)(F)C(F)(F)C(F)(F)C(F)(F)F` [Fluorotelomer alcohol 8+2] had a concentration in liver of 968 ng/g. The concentration in brain with Rat [14] worked out at 164 ng/g. In addition, the concentration in kidney worked out at 1520 ng/g in the series on Rat [15] and 1800 ng/g in the series with Rat [16].
Consider `CCCCOC(=O)c1ccccc1C(=O)O` [Mono-n-butyl phthalate], for which the concentration in plasma in the series on Rat [17] stood at 8110 ng/mL; in the series with Rat [18], 1170 ng/mL; in the series on Rat [19] it was 1290 ng/mL; with Rat [20], 678 ng/mL.
In turn, `O=C(O)C(F)(F)C(F)(F)C(F)(F)C(F)(F)C(F)(F)C(F)(F)C(F)(F)C(F)(F)C(F)(F)F` [Perfluorodecanoic acid] showed a concentration in kidney in the series on Rat [21] of 18600 ng/g. In addition, the values for the concentration in liver with Rat [22], with Rat [23] and in the series on Rat [25] were 13300 ng/g, 47900 ng/g and 138000 ng/g, respectively. In addition, the concentration in brain with Rat [24] stood at 752 ng/g.
As for `CCC1(c2ccccc2)C(=O)NC(=O)NC1=O` [Phenobarbital], the concentration in plasma in the series with Rat [26] stood at 9740 ng/mL; in the series on Rat [27], 2660 ng/mL; in the series with Rat [28] it was 720 ng/mL.
`O=C(O)CSCC(=O)O` [Thiodiglycolic Acid] displayed a concentration in liver in the series on Rat [29] of 60900 ng/g. In the series with Rat [30], this compound registered a concentration in heart of 2840 ng/g. For the same compound, the results for the concentration in thymus with Rat [31], with Rat [32] and in the series on Rat [33] were 1900 ng/g, 245 ng/g and 3420 ng/g, respectively.
Turning to `O=C(O)C(Cl)Cl` [dichloroacetic acid], the concentration in plasma in the series with human [34] (0 h) turned out to be 12 ng/mL; in the series on human [34] (-2 h, during exposure), 8 ng/mL; in the series on human [34] (-3 h, during exposure), 6 ng/mL; with Rat [35], 908 ng/mL.
On to `O=C(O)C(Cl)(Cl)Cl` [trichloroacetic acid], for which the “amount in urine after dosing” value came to 4.04 mg with dog (22 h); 1.08 mg with dog (46 h); 1.11 mg in the series with dog (70 h); 6.91 mg in the series with human [36] (22 h); 2.33 mg with human [36] (46 h); 2.17 mg in the series with human [36] (70 h).
